Shown are actives, neighbours in structure and some others; about 2.4% of the full set was active somewhere.
PP5 inh: inhibitors of human protein phosphatase 5 (PP5); purified PP5c, OMFP substrate fluorescence; 320,000 tested, 0.18% active; inhibition, % at 6.7 µM; P53041; AID 1987;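 active = inhibition above the campaign's mean inhibition across all tested compounds plus 3 SD, cut at about 9.5% in these data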
CTSL1 counter: blocks F. hepatica cathepsin L1 in PFM18AAP counter-screen. AID 1906. inhibition, % at 5.96 µM. 300,000 tested, 0.49% active. recombinant F. hepatica cathepsin L1, Z-Leu-Arg-MCA fluorescence;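 active = inhibition above the mean of all tested compounds plus 3 SD, set per screening campaign, cut at about 17% in these data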
p-CIP stab down: p/CIP protein destabilization; Q05BA5; F442A p/CIP-EGFP cells, EGFP fluorescence, 16 h; decrease of EGFP signal, % at 10 µM; 290,000 tested, 0.01% active;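 active = EGFP signal decrease of at least 30% at 10 µM or well 3 SD below plate mean, unless failing retest; inactive = the rest, including hits failing retest or dose response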
Target sequence (Q05BA5 1-1403): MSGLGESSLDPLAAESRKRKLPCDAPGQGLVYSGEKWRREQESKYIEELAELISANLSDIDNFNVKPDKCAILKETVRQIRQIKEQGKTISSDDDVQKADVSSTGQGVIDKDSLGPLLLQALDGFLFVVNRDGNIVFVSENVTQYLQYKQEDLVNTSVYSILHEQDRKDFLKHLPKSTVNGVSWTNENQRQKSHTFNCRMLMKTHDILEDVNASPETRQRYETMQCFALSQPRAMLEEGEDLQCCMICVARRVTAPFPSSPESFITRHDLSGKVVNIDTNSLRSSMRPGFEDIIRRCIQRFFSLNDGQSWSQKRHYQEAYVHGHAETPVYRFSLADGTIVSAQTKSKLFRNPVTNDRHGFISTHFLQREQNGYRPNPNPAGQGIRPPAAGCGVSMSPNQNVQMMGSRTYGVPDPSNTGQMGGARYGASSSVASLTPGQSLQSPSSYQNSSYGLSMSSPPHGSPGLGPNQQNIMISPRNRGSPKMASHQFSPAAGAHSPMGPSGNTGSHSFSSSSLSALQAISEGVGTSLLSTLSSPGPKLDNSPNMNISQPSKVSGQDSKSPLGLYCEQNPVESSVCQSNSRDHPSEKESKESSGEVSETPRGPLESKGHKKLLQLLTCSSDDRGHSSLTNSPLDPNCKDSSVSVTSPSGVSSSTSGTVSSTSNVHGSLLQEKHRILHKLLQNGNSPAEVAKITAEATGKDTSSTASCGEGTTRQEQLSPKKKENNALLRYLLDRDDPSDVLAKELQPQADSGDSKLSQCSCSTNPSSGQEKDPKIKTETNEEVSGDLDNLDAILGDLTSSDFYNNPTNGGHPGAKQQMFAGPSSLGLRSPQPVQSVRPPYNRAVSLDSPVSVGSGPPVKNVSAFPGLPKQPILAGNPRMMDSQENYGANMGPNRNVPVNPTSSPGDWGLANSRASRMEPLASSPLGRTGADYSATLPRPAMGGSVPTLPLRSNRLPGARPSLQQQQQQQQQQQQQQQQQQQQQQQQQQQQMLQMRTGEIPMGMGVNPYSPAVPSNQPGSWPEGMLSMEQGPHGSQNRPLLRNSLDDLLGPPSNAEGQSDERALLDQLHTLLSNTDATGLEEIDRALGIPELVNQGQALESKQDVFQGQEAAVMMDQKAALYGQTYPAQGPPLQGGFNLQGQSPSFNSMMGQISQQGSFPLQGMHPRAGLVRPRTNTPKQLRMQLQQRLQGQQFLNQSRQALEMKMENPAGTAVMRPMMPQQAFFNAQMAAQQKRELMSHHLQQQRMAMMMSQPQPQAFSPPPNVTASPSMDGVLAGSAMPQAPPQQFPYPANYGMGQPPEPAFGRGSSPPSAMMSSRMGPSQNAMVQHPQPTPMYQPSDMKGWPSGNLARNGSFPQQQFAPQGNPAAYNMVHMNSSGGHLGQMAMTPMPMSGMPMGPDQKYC
H9c2 protect: protects H9c2 cardiomyocytes from peroxide injury; H2O2 injury protection, ATPLite, 2 h; protection from H2O2 cell death, % at 20 µM; 360,000 tested, 0.63% active; AID 588492;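 active = compounds giving at least 50% protection of heart cells from peroxide-induced death in the single-dose screen, raw or plate-pattern-corrected value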
JMJD2C inh: blocks human GASC-1 demethylase activity; inhibition, % at 2.35 µM; GST-JMJD2C(1-420) H3K9me3 demethylation, DELFIA europium; 330,000 tested, 0.069% active; AID 2099;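 active = more than half of a compound's replicate wells show inhibition beyond 50%, single wells judged on their own value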;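 note: signal counts dimethyl H3K9 product captured on neutravidin plate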
T cruzi inh: blocks replication of Trypanosoma cruzi; 300,000 tested, 1.4% active; T. cruzi beta-gal in NIH3T3, luminescence, 90 h; inhibition, % (test concentration not listed);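 active = mean inhibition across valid replicates above about 55%, limit read from the data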;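 note: signal also drops with host cell toxicity which is not excluded here; higher percent means less beta-gal luminescence so fewer parasites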
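Incubation – ≥90 h infection period, 3 h prior cell attachment · System – NIH/3T3 fibroblasts plus reporter T. cruzi · Doses – compound pinned at 50 nL/well, DMSO · Read-out basis – percent inhibition of parasite-derived β-gal signal · Signal – luminescent β-galactosidase signal after 60 min lysis · Also added – 5000 T. cruzi trypomastigotes/well · Medium – Low-serum DMEM with 2% FBS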
Each line names hits and unclear results; the compound was inactive in the other large screens.

CCOc1ccc(NC(=O)CN(C)C(=O)c2ccc(=O)[nH]c2)cc1OCC	none (no result: PP5 inh, CTSL1 counter)
CCCCN(C(=O)c1ccccc1Br)C(c1ccc(OC)cc1)c1nc2ccccc2[nH]1 (configuration not stated)	none (no result: PP5 inh, CTSL1 counter, p-CIP stab down, JMJD2C inh, T cruzi inh)
CCN(CC)c1ccc(/C=C2\SC(=O)N(C(C)C)C2=O)o1	T cruzi inh 56.3
COC(=O)c1ccc(CN(C(=O)N2CCN(C)CC2)S(=O)(=O)c2ccc(C)cc2)cc1	none (no result: p-CIP stab down)
Cc1ccc(NC(=O)CCC(=O)N/N=C/c2ccc([N+](=O)[O-])o2)cc1C	T cruzi inh 60.6
CN(c1ccc(OCC(=O)Nc2nc(-c3ccccc3)cs2)cc1)S(=O)(=O)c1ccc(F)cc1	T cruzi inh 55.0
COc1ccc(Cl)cc1/C=C/c1ccc2cccc(O)c2n1	none
Cc1ccccc1CS(=O)(=O)c1nnc([C@H](Cc2ccccc2)NC(=O)OC(C)(C)C)o1	CTSL1 counter 29
CCCn1c(=O)n(C)c(=O)c2c(SCC(=O)NC34CC5CC(CC(C5)C3)C4)nc(CC(C)C)nc21	T cruzi inh 69.3
COc1ccc(C(=O)NC(=S)N(C)C2CCCCC2)cc1Br	T cruzi inh 59.5
COc1cccc(NC(=O)CN(C)C(=O)C(C)Sc2ccccc2)c1 (configuration not stated)	none (no result: PP5 inh, CTSL1 counter, p-CIP stab down, JMJD2C inh, T cruzi inh)
Cc1ccc(-n2sc3ccccc3c2=O)cc1S(=O)(=O)N1CCCCC1	T cruzi inh 77.6
CCc1nc2ccc(C(=O)N3CCCC(C(N)=O)C3)cn2c1N(C)Cc1ccc(OC)cc1 (configuration not stated)	none (no result: PP5 inh, CTSL1 counter, p-CIP stab down, JMJD2C inh, T cruzi inh)
O=C(CCl)Nc1cccc(-c2cnc3ccccc3n2)c1	CTSL1 counter 74.2
COc1cc(CO)c(OC)c([N+](=O)[O-])c1	none
COc1ccc(-c2nc(N)ncc2-c2csc(C)n2)c(O)c1	none
Cn1c(C(=O)OC(C(=O)NC2CCCCC2)c2ccncc2)cc2sccc21 (configuration not stated)	T cruzi inh 57.6
CC(C)(C)OC(=O)C[C@H]1C/C=C\C[C@H](CC(=O)N[C@H](CO)Cc2ccccc2)C(=O)N[C@H](Cc2ccccc2)COC1=O	H9c2 protect 57.9 (no result: PP5 inh, CTSL1 counter, p-CIP stab down, T cruzi inh)
Cc1ccc(OCC(=O)N/N=C/c2ccc([N+](=O)[O-])o2)cc1	T cruzi inh 66.3
COc1cccc(CNC(=O)CCC2CCCN(Cc3ccc4c(c3)CCO4)C2)c1 (configuration not stated)	none
C=CCc1ccccc1OCC(O)CN1CCN(CCN2C(=O)c3cccc4cccc(c34)C2=O)CC1 (configuration not stated)	none
COc1ccc(N2CCN(CCNC(=O)CCNS(=O)(=O)c3cccs3)CC2)cc1	none
Cc1noc(C)c1CSc1nc2sc(C)c(C)c2c(=O)n1-c1ccccc1	T cruzi inh 60
CCCCCCn1c(C)nc2c(c1=O)c1nc3ccccc3nc1n2/N=C/c1ccco1	H9c2 protect 90.5
CCc1ccc(CN2CCCC(CNC(=O)c3cc(OC)cc(OC)c3)C2)cc1 (configuration not stated)	none
CCN(Cc1ccncc1)C(=S)Nc1c(C)cccc1C	none
Cc1ccc2oc(=O)cc(CN3CCCCC3)c2c1	none
CC1(C)Oc2ccc3ccc(=O)oc3c2/C(=C/Nc2ccccn2)C1=O	H9c2 protect 55.9
O=C(Nc1ccc(N2CCN(C(=O)c3ccccc3)CC2)c(Cl)c1)c1ccco1	none
O=C(N/C(=C/C=C/c1ccccc1)C(=O)N1CCCCC1)c1ccc([N+](=O)[O-])cc1	CTSL1 counter 18
Cc1ccsc1C(=O)OCc1nc2ccsc2c(=O)[nH]1	none (no result: p-CIP stab down)
Cc1nn(Cc2ccc(Cl)cc2)c(C)c1NC(=O)c1cc(-c2ccc3c(c2)OCO3)on1	T cruzi inh 56
CCc1ccc(C(=O)Cn2ncc(Cl)c(Cl)c2=O)cc1	T cruzi inh 60
CC(=O)c1ccc(OCC(=O)OCC(=O)Nc2sccc2C(N)=O)cc1	none (no result: CTSL1 counter, p-CIP stab down, T cruzi inh)
CCCCCCCn1c2c(c(=N)c3c1CCC3)CCCC2	T cruzi inh 59 (no result: PP5 inh, CTSL1 counter)
CCn1c(=NC(=O)CS(=O)(=O)c2ccccc2)sc2cccc(OC)c21	T cruzi inh 57.6 (no result: p-CIP stab down)
NC(=O)[C@@H]1CCCN1C(=O)[C@@H](Cc1cnc[nH]1)NC(=O)[C@@H]1CCC(=O)N1	none (no result: CTSL1 counter, p-CIP stab down, T cruzi inh)
CC(C)(C)n1nnnc1C(c1cccs1)N(Cc1ccc(Cl)cc1)CC1CCCO1 (configuration not stated)	T cruzi inh 58
COc1ccc(-n2c(C)cc(-c3cn4cccc(C)c4n3)c2C)cc1	none
CCc1noc(C)c1C(=O)OCC(=O)c1ccccc1OC	none
CCOc1cc(Br)c(Br)c(C=Nc2ccc(NC(C)=O)cc2)c1O	H9c2 protect 93.9
O=C(OCn1ncc(Br)c(Br)c1=O)c1ccccc1Cl	T cruzi inh 58.6
Cc1ccc(NC(=O)COc2ccc(Br)cc2CO)cc1S(=O)(=O)N1CCOCC1	none (no result: PP5 inh, CTSL1 counter, p-CIP stab down, T cruzi inh)
Cc1cc(-c2cn3ccccc3n2)c(C)n1-c1ccccc1	T cruzi inh 62.2
C=CCn1c(SCc2c(C)noc2C)nc2sc(C)c(C)c2c1=O	none
CS(=O)(=O)c1ccc(Cl)c(NC(=O)CSc2nnc(-c3cccs3)n2N)c1	none (no result: CTSL1 counter, p-CIP stab down, T cruzi inh)
N/C(=N\OC(=O)c1ccc2ccccc2c1)c1ccccc1Cl	T cruzi inh 71.5
Cc1ccc(CNC(=O)Cn2cnc3cc([N+](=O)[O-])ccc3c2=O)cc1	none
CCOC(=O)N1CCN(C(=O)CSc2nc3c(cnn3-c3ccc(C)cc3)c(=O)[nH]2)CC1	H9c2 protect 51.2
Cn1c(=O)c2sccc2n(Cc2ccccc2)c1=O	none
O=C(N/N=C/c1cc(Cl)ccc1O)c1cccnc1	none
CC(C)(C)N=Cc1c(O)ccc2oc3c(c12)CCCC3	H9c2 protect 73
CC(C)CN1CCN(C(=O)CCc2nnc(Cc3c[nH]c4ccccc34)o2)[C@@H](C)C1=O	none (no result: PP5 inh, CTSL1 counter)
CCN(CC)CCCNc1ccc(-c2nnc(-c3ccc(OCC(C)C)cc3)o2)cn1	T cruzi inh 55
CCOC(=O)c1c(C)nc2sc3c(=O)n(-c4ccc(C(C)=O)cc4)cnc3c2c1-c1ccc(OC)cc1	H9c2 protect 68.3
O=C1CSC(=S)N1N=Cc1c(O)ccc2ccccc12	H9c2 protect 56 (no result: PP5 inh, CTSL1 counter, p-CIP stab down, JMJD2C inh, T cruzi inh)
NC(=O)N=Nc1c2[nH]c3ccccc3nc-2c2ccccc12	H9c2 protect 60
Cc1cc(C)cc(N(CC(=O)N2CCCCCC2)S(C)(=O)=O)c1	none
Cc1ccc2ccc[n+](Cc3ccccc3)c2c1	none (no result: p-CIP stab down)
